Consider 1 molecule from PMC11244656 (International journal of pharmaceutics, 2021).

Broadly, the Vd is the apparent volume that relates the amount in the body to the concentration in plasma or blood. Low readings indicate confinement near the circulation, high ones extensive tissue distribution. Usually clearance stands for a measure of how efficiently the substance is removed, as volume per time. A higher clearance goes with efficient removal. As usually defined, the Tmax is the time at which the peak concentration occurs.

For data set [1] the following is noted: rats, lipid-free formulation; cited from earlier work.
Data set [2] is described as follows: Pharmacokinetic study in rats. In kind it is in vivo. The conditions noted are these: male, Sprague Dawley, rat, plasma. Summed up:
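Male Sprague Dawley rats (275–300 g) had jugular vein cannulas placed under isoflurane, recovered 2 nights and were fasted up to 16 h. IV bolus was given in propylene glycol–water–ethanol (70:20:10). Oral gavage used the same vehicle or sesame oil. Plasma was sampled to 24 h and assayed by HPLC-UV (263 nm, internal standard, 5–15000 ng/mL). Non-compartmental analysis; n = 5 IV, 3 or 6 oral.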

A short description of data set [3]: Biodistribution study to mesenteric lymph and MLNs in rats. In kind it is in vivo. The following applies: rat, oral 5 mg/kg; for levels in MLNs compared to plasma: tmax-1h and tmax.
In the next data set the test system is human plasma-derived CM. Nature of the data set: CM association assay with human plasma-derived CM. It counts as in vitro ADME. The conditions noted are these: 1.75 μM, TG 1 mg/mL, 37°C, 1 hour, n = 9. Summed up: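 Chylomicrons came from volunteers on no medicines in the prior week, 3–4 h after a high-fat meal. Blood in K2-EDTA was centrifuged (1,160 g, 15°C, 10 min), then the plasma was ultracentrifuged (268,350 g, 15°C, 35 min). The top CM layer was diluted in PBS to 1 mg/mL TG (enzymatic kit) and held at 4°C ≤24 h. It was spiked to 1.75 μM final, stirred 1 h at 37°C and re-isolated.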

The test system of data set [4] is artificial CM-like emulsion (Intralipid). In words: CM association assay with artificial CM-like emulsion. In kind it is in vitro ADME. The following applies: 1.75 μM, TG 1 mg/mL, 37°C, 1 hour, n = 22. Put shortly:
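Intralipid 20% was diluted in PBS to 1 mg/mL triglyceride. A 2 mL volume was spiked from a 1 mg/mL propylene glycol–ethanol (99:1) stock to give 1.75 μM final. It was stirred at 170 rpm, 37°C, for 1 h. The emulsion was then re-isolated by density gradient ultracentrifugation and drug content measured by HPLC-UV.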

On to `CCC[C@@]1(CCc2ccccc2)CC(O)=C([C@H](CC)c2cccc(NS(=O)(=O)c3ccc(C(F)(F)F)cn3)c2)C(=O)O1` [TPV, tipranavir], for which the oral bioavailability in data set [1] is recorded as 30%. In data set [2] (iv, 1 mg/kg), the C0 is 17600 ng/mL, the Vd amounted to 0.903 ± 0.204 L/kg and the clearance was 4.55 mL/min/kg. The Tmax in data set [2] (po, 5 mg/kg) is 3 h. Moreover, in data set [3] (LCT-based formulation, tmax-1h (2 h) and tmax (3 h)), the “concentration in mesenteric lymph fluid compared to plasma” value is given as “three-fold higher”. The “levels in MLNs compared to plasma” value in data set [3] (LCT-based formulation) is recorded as “comparable”. Further, the “levels in MLNs compared to plasma” value in data set [3] (lipid-free formulation) is listed as “comparable”. For the same molecule, in the data set with human plasma-derived CM, the “association with natural human plasma-derived CM” value was 66.7%. Also, the “association with artificial CM-like emulsion (Intralipid)” value in data set [4] was found to be 31.6%.
